In brackets after ≈: the same amount, converted by molar mass. Activity calls are given as the source filed them. The rule behind the calls is not given here.
Experiments:
Jurkat = test: Cytotoxicity against human Jurkat cells assessed as reduction in cell viability incubated for 48 hrs by WST8 dye based assay; format: functional
Method in brief: (§1)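 Suspension leukemia lines (HL-60 promyelocytic, Jurkat T-ALL) exposed to a range of concentrations for 48 h. Viability read by WST-8. IC50 is the concentration giving 50% loss of viability, mean ± SD of triplicates. SN-38 served as positive control.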

HCT-116 = test: Cytotoxicity against human HCT116 cells assessed as reduction in cell viability incubated for 48 hrs by WST8 dye based assay; format: functional; conditions: HCT-116, 48 h
Method in brief: (§2)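 Adherent human cancer lines (A549 lung, HCT116 colon, HeLa cervix, TE8 esophageal squamous) exposed to a range of concentrations for 48 h. Viability read by WST-8. IC50 taken as 50% inhibition of viability, mean ± SD of triplicate experiments. SN-38 served as positive control. Tested up to 100 μM.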

MRC5 = test: Cytotoxicity against human MRC5 cells assessed as reduction in cell viability incubated for 48 hrs by WST8 dye based assay; conditions: MRC5, 48 h
Method in brief: (§3)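 Adherent non-cancer cells (HEK293, Ad5-transformed embryonic kidney; MRC-5, normal diploid fibroblast) treated with graded concentrations for 48 h. WST-8 viability read-out. IC50 reported as mean ± SD of triplicate experiments. SN-38 served as positive control. Tested up to 50 μM.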

Escherichia coli = test: Antibacterial activity against Escherichia coli NBRC 3301 after 17 hrs by broth microdilution method; format: functional; conditions: NBRC 3301, 17 h
Method in brief: (§4)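 Broth microdilution run to CLSI standard methods. MIC taken as the lowest concentration inhibiting growth. Ampicillin and chloramphenicol served as positive controls. Compounds were tested up to 128 µg/mL.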

Bacillus subtilis [1] = test: Bactericidal activity against Bacillus subtilis NBRC 3134 incubated for 18 hrs followed by inoculums transfer to MHA plate and further incubated for 24 hrs; format: functional
Method in brief: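 MBC determined per CLSI methods following broth microdilution MIC testing. Ampicillin and chloramphenicol served as positive controls.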

HeLa = test: Cytotoxicity against human HeLa cells assessed as reduction in cell viability incubated for 48 hrs by WST8 dye based assay; format: functional; method in brief: as §2
Bacillus subtilis [2] = test: Antibacterial activity against Bacillus subtilis NBRC 3134 after 18 hrs by broth microdilution method; format: functional; conditions: NBRC 3134, 18 h; method in brief: as §4
A549 = test: Cytotoxicity against human A549 cells assessed as reduction in cell viability incubated for 48 hrs by WST8 dye based assay; format: functional; conditions: A549, 48 h; method in brief: as §2
TE-8 = test: Cytotoxicity against human TE8 cells assessed as reduction in cell viability incubated for 48 hrs by WST8 dye based assay; format: functional; conditions: TE-8, 48 h; method in brief: as §2
HEK293 = test: Cytotoxicity against human HEK293 cells assessed as reduction in cell viability incubated for 48 hrs by WST8 dye based assay; conditions: HEK293, 48 h; method in brief: as §3
HL-60 [3] = test: Cytotoxicity against human HL60 cells assessed as reduction in cell viability incubated for 48 hrs by WST8 dye based assay; format: functional; conditions: HL-60, 48 h; method in brief: as §1
HL-60 [4] = test: Induction of cell death in human HL60 cells assessed as reduction in cell viability at 2 uM incubated for 6 hrs after pre-treatment with caspase inhibitor Z-Asp-CH2-DCB for 1 hr by WST8 dye based assay; format: functional
HL-60 [5] = test: Induction of DNA fragmentation in human HL60 cells at 0.5 to 5 uM after 6 hrs by […] staining-based agarose gel electrophoresis; format: functional, cell-based

## CC1=CC(=O)[C@]2(O1)C(=O)N[C@@](O)(CC(C)C)[C@@H]2O (racemic)
Jurkat
  IC50: > 50 µM
HCT-116
  IC50: > 100 µM
MRC5
  IC50: > 50 µM
Escherichia coli
  MIC: > 128 mg/L
Bacillus subtilis [1]
  MBC: > 128 mg/L
HeLa
  IC50: > 100 µM
Bacillus subtilis [2]
  MIC: > 128 mg/L
A549
  IC50: > 100 µM
TE-8
  IC50: > 100 µM
HEK293
  IC50: > 50 µM
HL-60 [3]
  IC50: > 50 µM

## Cc1cc2c(c(=O)[nH]1)OC(C(=O)CC(C)C)O2 (racemic)
Jurkat
  IC50: > 50 µM
HCT-116
  IC50: > 100 µM
MRC5
  IC50: > 50 µM
Escherichia coli
  MIC: > 128 mg/L
Bacillus subtilis [1]
  MBC: > 128 mg/L
HeLa
  IC50: > 100 µM
Bacillus subtilis [2]
  MIC: > 128 mg/L
A549
  IC50: > 100 µM
TE-8
  IC50: > 100 µM
HEK293
  IC50: > 50 µM
HL-60 [3]
  IC50: 19.9 µM

## CC1=CC(=O)[C@@]2(O[C@H]2C(=O)CC(C)C)C(=O)N1
Bacillus subtilis [1]
  MBC: 8 mg/L (≈ 33.7 µM)
Bacillus subtilis [2]
  MIC: 8 mg/L (≈ 33.7 µM)
HL-60 [3]
  IC50: 1.6 µM

## CC(C)C[C@]1(O)NC(=O)[C@]2(OC(Cc3ccccc3)=CC2=O)[C@H]1O (racemic)
Jurkat
  IC50: > 50 µM
HCT-116
  IC50: > 100 µM
MRC5
  IC50: > 50 µM
Escherichia coli
  MIC: > 128 mg/L
Bacillus subtilis [1]
  MBC: > 128 mg/L
HeLa
  IC50: > 100 µM
Bacillus subtilis [2]
  MIC: > 128 mg/L
A549
  IC50: > 100 µM
TE-8
  IC50: > 100 µM
HEK293
  IC50: > 50 µM
HL-60 [3]
  IC50: 28 µM

## CCc1c2c(nc3ccc(O)cc13)-c1cc3c(c(=O)n1C2)COC(=O)[C@]3(O)CC [7-ETHYL-10-HYDROXYCAMPTOTHECIN]
Jurkat
  IC50: < 1 µM
HCT-116
  IC50: < 1 µM
MRC5
  IC50: 15.3 µM
HeLa
  IC50: 13.1 µM
A549
  IC50: 6.6 µM
TE-8
  IC50: < 1 µM
HEK293
  IC50: < 1 µM
HL-60 [3]
  IC50: 2.4 µM

## O=C(N[C@H](CO)[C@H](O)c1ccc([N+](=O)[O-])cc1)C(Cl)Cl [CHLORAMPHENICOL]
Bacillus subtilis [1]
  MBC: 64 mg/L (≈ 198 µM)
Bacillus subtilis [2]
  MIC: 4 mg/L (≈ 12.4 µM)

## CC(C)C[C@@]12NC(=O)[C@]3(O)C(=O)C[C@@](C)(O[C@@H]31)O2 (racemic)
Jurkat
  IC50: > 50 µM
HCT-116
  IC50: > 100 µM
MRC5
  IC50: > 50 µM
Escherichia coli
  MIC: > 128 mg/L
Bacillus subtilis [1]
  MBC: > 128 mg/L
HeLa
  IC50: > 100 µM
Bacillus subtilis [2]
  MIC: > 128 mg/L
A549
  IC50: > 100 µM
TE-8
  IC50: > 100 µM
HEK293
  IC50: > 50 µM
HL-60 [3]
  IC50: 37.7 µM

## CC(C)CC(=O)[C@@H]1O[C@@]12C(=O)C=C(Cc1ccccc1)NC2=O (racemic)
Jurkat
  IC50: > 50 µM
HCT-116
  IC50: > 100 µM
MRC5
  IC50: > 50 µM
Escherichia coli
  MIC: > 128 mg/L
Bacillus subtilis [1]
  MBC: 128 mg/L (≈ 408 µM)
HeLa
  IC50: > 100 µM
Bacillus subtilis [2]
  MIC: 128 mg/L (≈ 408 µM)
A549
  IC50: > 100 µM
TE-8
  IC50: > 100 µM
HEK293
  IC50: > 50 µM
HL-60 [3]
  IC50: 37.3 µM

## CC(C)CC(=O)C1Oc2cc(Cc3ccccc3)[nH]c(=O)c2O1 (racemic)
Jurkat
  IC50: > 50 µM
HCT-116
  IC50: > 100 µM
MRC5
  IC50: > 50 µM
Escherichia coli
  MIC: > 128 mg/L
Bacillus subtilis [1]
  MBC: > 128 mg/L
HeLa
  IC50: > 100 µM
Bacillus subtilis [2]
  MIC: > 128 mg/L
A549
  IC50: > 100 µM
TE-8
  IC50: > 100 µM
HEK293
  IC50: > 50 µM
HL-60 [3]
  IC50: > 50 µM

## CC1(C)S[C@@H]2[C@H](NC(=O)[C@H](N)c3ccccc3)C(=O)N2[C@H]1C(=O)O [AMPICILLIN]
Escherichia coli
  MIC: 4 mg/L (≈ 11.4 µM)
Bacillus subtilis [1]
  MBC: < 0.5 mg/L
Bacillus subtilis [2]
  MIC: < 0.5 mg/L

## CC1=CC(=O)C2(OC2C(=O)CC(C)C)C(=O)N1 (racemic)
Jurkat
  IC50: 8 µM
HCT-116
  IC50: 30.4 µM
MRC5
  IC50: 33.2 µM
Escherichia coli
  MIC: > 128 mg/L
HL-60 [4]
  Activity: Active
Bacillus subtilis [1]
  MBC: 8 mg/L (≈ 33.7 µM)
HeLa
  IC50: 40.5 µM
Bacillus subtilis [2]
  MIC: 8 mg/L (≈ 33.7 µM)
A549
  IC50: 32.1 µM
TE-8
  IC50: 21.6 µM
HEK293
  IC50: 35.9 µM
HL-60 [3]
  IC50: 1.8 µM
HL-60 [5]
  Activity: inactive

## CC1=CC(=O)[C@]2(O[C@@H]2C(=O)CC(C)C)C(=O)N1
Bacillus subtilis [1]
  MBC: 8 mg/L (≈ 33.7 µM)
Bacillus subtilis [2]
  MIC: 8 mg/L (≈ 33.7 µM)
HL-60 [3]
  IC50: 1.7 µM
